These results are taken from ChEMBL document CHEMBL1124891, “Azulene derivatives: new non-prostanoid thromboxane A2 receptor antagonists” (J Med Chem, 1990).

Assay type in all cases: functional
For test [1], the species on record is Oryctolagus cuniculus. In words: Tested for the concentration that causes 50% relaxation when contraction in rabbit aorta was induced by 3 x 10 E -8 M of U-46619. The essentials: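 Rabbit thoracic aorta strips held at 37 °C in oxygenated (95% O2/5% CO2) bicarbonate salt solution with dextrose, resting tension 1.5 g, equilibrated 1 h. Isometric tension recorded via force transducer. Once contraction to 3×10^-8 M U-46619 plateaued, compound added cumulatively. Concentration giving 50% relaxation of maximal U-46619-induced tension change obtained by regression of concentration–relaxation curve.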

Test [2] is filed under the species Oryctolagus cuniculus. Put plainly: Tested for the concentration that cause 50% inhibition of the maximum aggregation with rabbit platelet-rich plasma induced by 2.5 x 10 E -6 M of U-46619. The essentials:
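Rabbit blood drawn from carotid artery into 3.18% trisodium citrate (1/10 volume). PRP from 300 g spin for 15 min; PPP from 1000g spin for 20 min, used as 100% transmission reference. PRP warmed 2 min at 37 °C, compound or vehicle added, 2 min later 2.5×10^-6 M U-46619. Turbidimetric (Born) aggregometry; IC50 as 50% inhibition of maximum aggregation.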

Test [3] in a line: Selectivity index is the […] between the IC50 values in the aggregation and contraction assays. The essentials: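 Index for τ-receptor computed as […] between IC50 in rabbit PRP aggregation (2.5×10^-6 M U-46619) and IC50 for relaxing rabbit aorta contracted by 3×10^-8 M U-46619.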

One may read the IC50 as the midpoint of a concentration-inhibition curve. A low value points to greater potency. Take `O=C(O)COc1ccc(CCNS(=O)(=O)c2ccccc2)cc1` [SULOTROBAN]: the IC50 in the test filed under Oryctolagus cuniculus [1] was 1.3 µM; in the test listed under Oryctolagus cuniculus [2], 7.1 µM. Also, the Selectivity index in test [3] came to 5.

`CC(C)c1ccc2c(/C=C/C(=O)O)cc(CCCCNS(=O)(=O)c3ccccc3)c-2cc1`: the values for the IC50 in the test listed under Oryctolagus cuniculus [1] and in the test listed under Oryctolagus cuniculus [2] were 16 µM and > 100 µM, respectively. In addition, the Selectivity index in test [3] was > 6.

Consider `CC(C)c1ccc2c(CCCNS(=O)(=O)c3ccccc3)cc(C(=O)O)c-2cc1`, for which the values for the half-inhibitory concentration (IC50) in the test listed under Oryctolagus cuniculus [1] and in the test filed under Oryctolagus cuniculus [2] were 14 µM and > 100 µM, respectively. For the same molecule, the Selectivity index in test [3] was > 7.

Consider `CC(C)c1ccc2c(CCCCNS(=O)(=O)c3ccccc3)cc(S(=O)(=O)O)c-2cc1`, for which the IC50 in the test listed under Oryctolagus cuniculus [1] is 1.1 µM; in the test filed under Oryctolagus cuniculus [2], > 100 µM. The Selectivity index in test [3] was > 91.

Take `CC(C)c1ccc2c(CCCCNS(=O)(=O)c3ccc(Cl)cc3)cc(S(=O)(=O)O)c-2cc1`: the IC50 in the test filed under Oryctolagus cuniculus [1] amounted to 0.023 µM; in the test filed under Oryctolagus cuniculus [2], 8.7 µM. This molecule came in with a Selectivity index in test [3] of 378.

Turning to `CC(C)c1ccc2c(CCCCNS(=O)(=O)c3ccccc3)cc(CC(=O)O)c-2cc1`, the IC50 in the test listed under Oryctolagus cuniculus [1] is 3 µM; in the test filed under Oryctolagus cuniculus [2], > 100 µM. Moreover, the Selectivity index in test [3] was > 33.

Turning to `CC(C)c1ccc2c(CCNS(=O)(=O)c3ccccc3)cc(C(=O)O)c-2cc1`, the IC50 in the test filed under Oryctolagus cuniculus [1] is 14 µM; in the test listed under Oryctolagus cuniculus [2], > 100 µM. In test [3], the Selectivity index was > 7.

Regarding `COc1ccc(S(=O)(=O)NCCCCc2cc(S(=O)(=O)O)c3ccc(C(C)C)ccc2-3)cc1`, the IC50 in the test filed under Oryctolagus cuniculus [1] is 0.097 µM; in the test filed under Oryctolagus cuniculus [2] it was 64 µM. In addition, the Selectivity index in test [3] was found to be 660.

As for `COc1ccc(S(=O)(=O)NCCCCc2cc(C(=O)O)c3ccc(C(C)C)ccc2-3)cc1`, the IC50 in the test filed under Oryctolagus cuniculus [1] is 0.43 µM; in the test listed under Oryctolagus cuniculus [2], > 100 µM. In test [3], the Selectivity index is > 233.

In the case of `CC(C)c1ccc2c(CCCCNS(=O)(=O)c3ccccc3)cc(C(=O)O)c-2cc1`, the IC50 in the test filed under Oryctolagus cuniculus [1] was 1.6 µM; in the test listed under Oryctolagus cuniculus [2] it was > 100 µM. For the same molecule, the Selectivity index in test [3] was > 63.

`CC(C)c1ccc2c(CCCCCNS(=O)(=O)c3ccccc3)cc(C(=O)O)c-2cc1`: the results for the IC50 in the test filed under Oryctolagus cuniculus [1] and in the test listed under Oryctolagus cuniculus [2] were 3.4 µM and > 100 µM, respectively. Also, the Selectivity index in test [3] was > 29.

Take `CC(C)c1ccc2c(CCCCNS(=O)(=O)c3ccc(Cl)cc3)cc(C(=O)O)c-2cc1`: the IC50 in the test filed under Oryctolagus cuniculus [1] was 0.15 µM; in the test listed under Oryctolagus cuniculus [2], > 100 µM. For the same molecule, the Selectivity index in test [3] is > 667.
